# Bioassay records as filed in PubChem BioAssay.
# SUMO1-SIM PPI: SUMO1-SIM interaction modulation; P63165; SUMO1 binding to a labelled peptide, TR-FRET, 1 h; inhibition, % at 20 µM; actives 0.33% (n = 360,000); in the data active means inhibition above about 37%
# Target sequence (P63165 whole entry, looked up): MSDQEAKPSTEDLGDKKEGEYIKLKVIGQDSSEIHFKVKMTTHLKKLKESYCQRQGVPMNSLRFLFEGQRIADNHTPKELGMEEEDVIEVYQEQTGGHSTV
# LMPTP block: blocks human LMPTP phosphatase | actives 0.22% (n = 360,000) | inhibition, % at 20 µM | recombinant LMPTP-A, OMFP fluorogenic substrate, fluorescence intensity;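 active means compounds that cut the enzyme signal by at least half of the control window in the single-dose screen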;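 further: plate controls were DMSO wells with enzyme plus substrate for no effect and substrate without enzyme for full effect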
#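 Test system: LMPTP-A phosphatase enzyme; input: 0.625 nM LMPTP-A final; reagent: OMFP substrate, 400 µM final; compound dosing: 20 µM single dose, 3% DMSO; incubation: 50 min dark incubation at room temperature; measured by: endpoint fluorescence intensity from OMFP dephosphorylation; measure: % inhibition relative to no-enzyme and uninhibited control wells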
# Rpn11 block: Rpn11 (human) deubiquitinase inhibition | human 26S proteasome, Ub4-pepOG fluorescence polarization; 20S core pre-blocked with epoxomicin | inhibition, % at 20 µM | actives 0.59% (n = 360,000) | AID 588493;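 active means inhibition at 20 µM, scaled to each plate's controls, above about 33%, limit read from the data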
# Target sequence (O00487 whole entry, looked up): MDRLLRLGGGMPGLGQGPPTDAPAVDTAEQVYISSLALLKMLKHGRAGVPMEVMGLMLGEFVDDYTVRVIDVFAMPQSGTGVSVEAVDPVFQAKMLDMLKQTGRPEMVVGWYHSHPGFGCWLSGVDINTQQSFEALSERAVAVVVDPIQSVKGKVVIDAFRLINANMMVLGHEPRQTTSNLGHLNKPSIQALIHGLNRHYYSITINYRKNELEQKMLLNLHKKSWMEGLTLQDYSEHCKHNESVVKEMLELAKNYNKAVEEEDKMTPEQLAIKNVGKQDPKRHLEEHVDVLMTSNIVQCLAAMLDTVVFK
# STEP inh: inhibitors of human striatal-enriched phosphatase STEP; actives 0.25% (n = 360,000); recombinant STEP, OMFP fluorogenic substrate, fluorescence; P54829; AID 588621; inhibition, % at 20 µM;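 active means inhibition at 20 µM, scaled per plate between control wells, above about 37%, limit read from the data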;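 further: 0% = DMSO with enzyme and substrate and 100% = substrate only without enzyme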
#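 Material: STEP (striatal-enriched tyrosine phosphatase) enzyme, cell-free | Medium: 50 mM Bis-Tris pH 6.0 with 2.5 mM DTT and 0.005% Tween 20 | Read-out: Percent inhibition scaled to no-enzyme and uninhibited-enzyme controls, plate-pattern corrected | Signal: Fluorescence read at 480 nm ex / 540 nm em | Times: 20 min reaction, room temperature, in the dark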
# DNMT1 block: DNMT1 (human) enzyme inhibition. P26358. DNMT1 molecular beacon, Hinp1I cleavage, fluorescence. inhibition (reported as % activation of signal), % at 10 µM. actives 0.83% (n = 360,000). AID 588458; in the data active means inhibition above about 50%
# Scp-1 inhibitor: Scp-1 (human) phosphatase inhibition; Q9GZU7; Recombinant Scp1, phosphopeptide, malachite green phosphate absorbance; inhibition, % at 20 µM; actives 0.88% (n = 340,000); AID 493091;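 active means inhibition above about 50% at 20 µM, limit read from the data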;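 further: plate controls were DMSO wells with enzyme for no effect and wells lacking enzyme for full effect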
# Target sequence (Q9GZU7 76-261 limits assumed): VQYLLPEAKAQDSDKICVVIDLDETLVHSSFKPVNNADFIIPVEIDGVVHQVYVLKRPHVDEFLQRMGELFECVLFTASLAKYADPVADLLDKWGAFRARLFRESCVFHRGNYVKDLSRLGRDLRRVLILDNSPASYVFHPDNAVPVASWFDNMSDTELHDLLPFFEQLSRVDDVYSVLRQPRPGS
#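 Test system: SCP-1 phosphatase catalytic domain, residues 76-261 | Compound dosing: One concentration, 20 µM, with 1.0% DMSO | Schedule: 45 min room-temperature reaction, 5 min colour, 30 min stabiliser | Detection: Absorbance at 630 nm | Read-out basis: % inhibition of SCP-1 phosphate liberation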
# * hit, by the source's call; / = no result given. In the library only some 2.3% were active in any assay of this set; here they are far more common.
SMILES,SUMO1-SIM PPI,LMPTP block,Rpn11 block,STEP inh,DNMT1 block,Scp-1 inhibitor
N#C/C(=C\c1ccc([N+](=O)[O-])o1)C(=O)Nc1ccc(F)cc1,9.1,5.8,/,0.8,32.5,56.5*
CN(C)C(=O)CN1CCN(Cc2nc(CC3CC3)no2)CC1,0.4,4.1,-4.0,-2.0,1.7,-0.7
CCOC(=O)C1=CN(Cc2ccco2)S(=O)(=O)NC1c1ccc(F)c(Cl)c1 (stereo unspecified),4.9,0.9,-0.1,0.0,3.2,-1.3
NCCCC[C@H]1NC(=O)[C@H](CCC(=O)O)NC(=O)c2cc([N+](=O)[O-])cc(I)c2OCC[C@@H](C(N)=O)NC1=O,/,/,/,/,/,91.3*
S=C(NCCCN1CCOCC1)NCCCN1CCOCC1,-1.6,-7.2,-6.0,93.6*,-0.6,-2.4
CN1CCN(c2ccc(S(=O)(=O)N3CCOCC3)cc2NC(=O)COc2ccc(C#N)cc2)CC1,-5.8,0.3,3.4,-4.3,2.1,-10.2
O=C(CN1CCN(C(=O)N2CCOCC2)CC1)Nc1cc(Cl)ccc1Cl,-0.7,0.0,-4.8,-0.1,0.2,-4.9
O=c1c2ccccc2sn1-c1ccc(F)cc1,2.6,-2.2,-5.1,2.3,1.4,80.8*
Cc1ccc(C(=O)OCC(=O)c2ccccc2)cc1,1.9,0.0,6.6,1.5,2.2,-9.5
Cc1cc2nc3ccc(=[N+](C)C)cc-3sc2cc1N,54.5*,32.3,2.9,3.3,56.7*,-27.9
CC1=NN(c2ccc(C(=O)O)cc2)C(=O)/C1=C\c1ccc(OC(=O)c2cccs2)cc1,28.9,14.2,6.0,4.5,4.7,51.8*
CS(=O)(=O)NCC(c1ccco1)N1CCN(c2ccc(F)cc2)CC1 (stereo unspecified),1.7,-1.4,-2.2,-1.9,4.7,-5.2
CC1CCCC(=NNC(=O)C2COc3ccccc3O2)C1 (stereo unspecified),6.3,-0.9,-5.4,1.2,0.0,-10.4
O=C(CCN1C(=O)c2ccccc2S1(=O)=O)N1CCN(c2cccc(Cl)c2)CC1,1.7,0.1,-0.5,2.6,2.2,-2.8
COc1ccc(S(=O)(=O)N2CCCCC2)cc1NC(=O)CCNC(=O)c1ccco1,-8.1,-0.9,-4.1,0.7,-1.3,3.9
c1ccc(CNc2nc(NCCc3ccncc3)c3sccc3n2)cc1,-1.4,87.0*,-7.6,3.9,-2.2,/
O=C(NC1(O)C(=O)c2ccccc2C1=O)c1ccc(C(F)(F)F)cc1,6.9,3.7,7.9,1.6,60.7*,3.1
CCn1c(=O)c(=O)[nH]c2cc(C(=O)NC(C)c3ccc(S(N)(=O)=O)cc3)ccc21 (stereo unspecified),0.1,-0.3,1.8,-1.2,-0.5,-5.5
COc1ccc(N2CCN(C(=O)C(=O)c3cccc([N+](=O)[O-])c3)CC2)cc1,-23.4,-0.5,/,/,/,/
COc1cccc(N2CCN(C(=O)c3ccc(CSc4nc5ccncc5[nH]4)cc3)CC2)c1,-6.0,51.8*,-5.4,-1.4,-1.1,-11.7
O=S(=O)(c1ccc(N2CCCC2)cc1)C(F)(F)F,-0.4,1.3,-3.6,2.1,-2.6,6.0
Clc1cccc(-c2nc3c4ccccc4ccn3c2Cc2ccsc2)c1,1.2,3.8,-1.8,1.1,-3.2,/
Cc1cc(Br)ccc1NC(=O)C1CCN(S(=O)(=O)c2cnc[nH]2)CC1,3.8,-1.3,-10.5,-1.2,1.4,-6.9
Cc1cc(C)n2nc(SCC(=O)N3CCC(C(=O)O)CC3)nc2n1,-1.7,-3.6,-1.1,-1.5,3.6,2.6
NS(=O)(=O)c1ccc(Nc2nc(-c3ccc(F)cc3)cs2)cc1,-3.1,2.8,7.3,-4.0,-5.7,-3.4
SMILES,SUMO1-SIM PPI,LMPTP block,Rpn11 block,STEP inh,DNMT1 block,Scp-1 inhibitor
O=C(O)c1csc(N/N=C/c2ccc(Br)cc2)n1,4.9,58.5*,4.5,-1.3,13.3,-1.4
Cc1ccc(S(=O)(=O)c2nnn3c2nc(NCCCN2CCCC2=O)c2ccccc23)cc1C,56.2*,1.9,-6.3,1.1,-1.2,2.9
Cn1c(SCC(=O)NCC2CCCO2)nc2scc(-c3ccccc3)c2c1=O (stereo unspecified),-0.8,-0.6,0.0,0.5,2.8,-4.9
Cc1cc(N)c2cc(NC(=O)/C=C/c3ccccc3Cl)ccc2n1,88.7*,19.8,136.4*,5.8,52.8*,-5.4
c1ccc(CC2CCN(C3=Nc4cccc5cccc3c45)CC2)cc1,-19.5,43.2,38.7*,1.6,-6.2,11.4
O=C(CSc1cn(CCNC(=O)c2cccs2)c2ccccc12)NC1CCCC1,3.4,0.6,7.3,-0.6,-3.5,2.4
NC(=O)CC(NC(=O)Cc1ccc(Br)cc1)c1ccc(N2CCC(N3CCCC3)CC2)c([N+](=O)[O-])c1 (stereo unspecified),-20.6,-2.3,-2.7,-1.4,2.6,-2.3
CC(C)C[C@@H](CNCC(=O)[C@H](Cc1ccccc1)NC(=O)c1[nH]cnc1C(=O)N[C@H](CN)CC(C)C)NC(=O)c1nc[nH]c1C(=O)N[C@@H](CC(=O)O)C(=O)O,46.7*,-2.4,18.5,-0.5,4.0,12.6
Cc1ccc(-n2c(N)c(C(=O)N3CCN(C)CC3)sc2=S)cc1,-15.3,-1.2,1.3,95.6*,-4.8,-8.0
CC(=O)OC[C@]12CC[C@H]3[C@@](C)(CC[C@H]4C(C)(C)CCC[C@]34C)[C@@H]1CC(C1=CC(=O)OC1O)O2 (stereo partly specified),74.3*,4.1,58.3*,1.0,57.6*,/
COc1ccc(CNCC(O)COCc2cccs2)cc1 (stereo unspecified),-1.1,-1.6,3.4,2.2,2.7,-2.5
C[n+]1c(-c2ccccc2)cc2c(=Cc3ccccc3)c3ccccc3n21,-50.3,22.6,9.5,7.5,50.4*,24.5
CC1(C)C(C=C(Cl)Cl)C1C(=O)Nc1ccc([N+](=O)[O-])cc1 (stereo unspecified),/,/,/,/,/,-7.3
COc1cc(CC(=O)OCC(=O)N(C)C2CCCCC2)cc(OC)c1OC,0.0,-1.2,-2.6,-2.4,-3.0,-4.6
Cc1ccc(C(C)C)cc1-n1nnc(-c2cccc(Cc3ccc4ccccc4c3)c2)c1C(C)O (stereo unspecified),-3.1,4.1,-1.1,2.2,-4.6,/
OC[C@H]1O[C@@H](c2nc3ccc(-c4nc(-c5ccc(Br)cc5)no4)cc3[nH]2)C[C@@H]1O,-0.7,-1.9,0.3,0.7,-8.6,/
c1cc2c3c(cccc3c1)C(N1CCOCC1)=N2,-15.8,5.1,-29.5,-0.2,-4.6,0.4
O=C(c1ccccc1)N1CCC(c2nc3c(nnn3Cc3ccco3)c(=O)[nH]2)CC1,52.7*,-1.4,-7.6,0.6,6.2,2.9
CC(NC(=O)Cn1ncc(Cl)c(Cl)c1=O)C12CC3CC(CC(C3)C1)C2 (stereo unspecified),8.8,0.6,-9.0,-1.2,59.2*,0.3
Cc1nnc(C)c2c(C)n(-c3ccc4ncccc4c3)c(C)c12,-0.7,53.7*,18.1,3.4,-7.1,0.6
N#C/C(=C(/O)c1ccccc1F)c1nc2cc(C(F)(F)F)ccc2s1,6.3,1.0,33.0*,1.0,-8.8,-4.6
